Compounds with a hit are over-represented: about 2.3% of the library has one in this group of screens.
STEP inh = blocks human striatal-enriched tyrosine phosphatase. P54829. recombinant STEP, OMFP fluorogenic substrate, fluorescence. inhibition, % at 20 µM. 360,000 tested, 0.25% active;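 active = inhibition at 20 µM, scaled per plate between control wells, above about 37%, limit read from the data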;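 note: 0% = DMSO with enzyme and substrate and 100% = substrate only without enzyme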
Target sequence (P54829 whole entry, looked up): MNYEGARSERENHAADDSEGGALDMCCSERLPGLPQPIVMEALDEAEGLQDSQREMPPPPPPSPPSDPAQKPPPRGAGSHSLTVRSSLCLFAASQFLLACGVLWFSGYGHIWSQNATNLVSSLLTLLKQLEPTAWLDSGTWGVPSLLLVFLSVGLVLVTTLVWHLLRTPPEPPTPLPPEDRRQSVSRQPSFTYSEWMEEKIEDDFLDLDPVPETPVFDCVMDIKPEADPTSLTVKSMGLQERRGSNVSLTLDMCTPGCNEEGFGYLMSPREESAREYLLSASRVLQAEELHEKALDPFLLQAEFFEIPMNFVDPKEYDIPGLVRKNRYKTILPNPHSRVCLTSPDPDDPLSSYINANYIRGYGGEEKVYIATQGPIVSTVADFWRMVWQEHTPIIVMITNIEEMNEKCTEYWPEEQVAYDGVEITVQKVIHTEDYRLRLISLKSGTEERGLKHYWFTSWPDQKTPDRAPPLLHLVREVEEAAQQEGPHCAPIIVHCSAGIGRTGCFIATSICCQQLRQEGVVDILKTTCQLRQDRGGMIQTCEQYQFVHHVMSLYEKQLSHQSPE
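Measure: Control-normalized % inhibition with plate pattern correction | Test system: STEP phosphatase, cell-free reaction | Medium: pH 6.0 Bis-Tris with DTT and Tween 20 | Technique: Fluorescence, 480/540 nm | Times: Reaction 20 min, ambient temperature | Doses: Single compound dose of 20 µM, 1% DMSO final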
Scp1 inh = inhibitors of human Scp-1 phosphatase; Q9GZU7; Recombinant Scp1, phosphopeptide, malachite green phosphate absorbance; inhibition, % at 20 µM; 340,000 tested, 0.88% active;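 active = inhibition above about 50% at 20 µM, limit read from the data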;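 note: plate controls were DMSO wells with enzyme for no effect and wells lacking enzyme for full effect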
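Test system: SCP-1 phosphatase catalytic domain, residues 76-261 | Compound dosing: One concentration, 20 µM, with 1.0% DMSO | Schedule: 45 min room-temperature reaction, 5 min colour, 30 min stabiliser | Detection: Absorbance at 630 nm | Read-out basis: % inhibition of SCP-1 phosphate liberation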
Rpn11 block = inhibitors of human proteasome Rpn11 | human 26S proteasome, Ub4-pepOG fluorescence polarization; 20S core pre-blocked with epoxomicin | AID 588493 | 360,000 tested, 0.59% active | inhibition, % at 20 µM;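 active = inhibition at 20 µM, scaled to each plate's controls, above about 33%, limit read from the data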
SUMO1-SIM PPI = modulators of human SUMO1-mediated protein-protein interactions; 360,000 tested, 0.33% active; P63165; SUMO1 binding to a labelled peptide, TR-FRET, 1 h; inhibition, % at 20 µM; in the data active = inhibition above about 37%
DNMT1 block = blocks human DNA methyltransferase DNMT1 | P26358 | DNMT1 molecular beacon, Hinp1I cleavage, fluorescence | inhibition (reported as % activation of signal), % at 10 µM | 360,000 tested, 0.83% active; in the data active = inhibition above about 50%
LMPTP block = blocks human LMPTP phosphatase; P24666; recombinant LMPTP-A, OMFP fluorogenic substrate, fluorescence intensity; inhibition, % at 20 µM; 360,000 tested, 0.22% active; AID 651560;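 active = compounds that cut the enzyme signal by at least half of the control window in the single-dose screen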;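 note: plate controls were DMSO wells with enzyme plus substrate for no effect and substrate without enzyme for full effect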
Target sequence (P24666 whole entry, looked up): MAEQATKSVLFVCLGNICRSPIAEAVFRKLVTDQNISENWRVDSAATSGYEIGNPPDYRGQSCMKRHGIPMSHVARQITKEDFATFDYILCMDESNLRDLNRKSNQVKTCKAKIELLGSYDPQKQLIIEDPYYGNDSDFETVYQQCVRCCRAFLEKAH
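Test system – LMPTP-A enzyme · Amount – LMPTP-A at 0.625 nM final in the reaction · Buffer or medium – Bis-Tris pH 6.0, DTT, detergent · Reagent – OMFP 400 µM · Doses – single 20 µM dose · Schedule – reaction 50 min, room temperature, dark · Detection – fluorescence intensity of OMFP turnover product · Evaluation – percent inhibition versus substrate-only and uninhibited controls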
Scp1 confirm = Scp-1 (human) inhibition, single-dose confirmed. 2,500 tested, 61% active. shares compounds with Scp1 inh. inhibition, % at 20 µM. AID 540281. recombinant SCP-1 catalytic domain, phosphate release, malachite green absorbance;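 note: plate controls were DMSO with enzyme for no effect and buffer wells lacking enzyme for full effect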
MG interference = interferes with malachite green readout, flagging false Scp-1 hits; Colorimetric interference counterscreen, malachite green absorbance 630 nm; AID 540313; apparent inhibition (interference), % at 20 µM; 2,500 tested, under 10 active; shares compounds with Scp1 inh;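 note: compounds added after enzyme reaction finished so only phosphate colour detection is probed; plate controls were DMSO wells with completed Scp-1 reaction for no effect and substrate wells lacking enzyme for full effect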
Scp-1 Tm shift = binds human Scp-1, shifting its melting temperature; shares compounds with Scp1 inh; Recombinant SCP1, Sypro Orange thermal shift Tm; thermal shift relative to vanadate control, % at 40 µM; 1,500 tested, 25% active; AID 540329;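 active = substances whose mean melting-temperature shift, as a percentage of the reference inhibitor's shift, reaches about 5.3%, limit read from the data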;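 note: 0% = Tm of DMSO wells and 100% = Tm with sodium orthovanadate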
* marks the source's active call; other numbers are inactive results; . = no result given.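 Rule for the calls, unless noted: active = inhibition of at least 30% at 20 µM; inactive = the rest.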

SMILES	STEP inh	Scp1 inh	Rpn11 block	SUMO1-SIM PPI	DNMT1 block	LMPTP block	Scp1 confirm	MG interference	Scp-1 Tm shift
O=C1CCCN1CCCNS(=O)(=O)c1ccc(F)cc1F	0.2	-8.4	-3.6	-4.9	1.7	-1.7	-4.6	-6.2	.
Cc1c(CCC(=O)NC2CC2)c(=O)oc2cc(O)ccc12	1.7	9.5	-4.7	-2.8	2.5	-0.9	.	.	.
Fc1ccc2cnc(-c3ccccc3)c(-c3ccc(C(F)(F)F)cc3)c2c1	1.1	72.5*	3.1	4.8	13.0	1.2	7.2	-12.3	.
C[C@H](CO)N1C[C@H](C)[C@@H](CN(C)C(=O)NC2CCCCC2)Oc2ccc(NS(=O)(=O)c3cccs3)cc2C1=O	0.3	56.2*	-0.2	2.3	1.2	-1.6	2.4	-18.9	.
COc1ccc(-c2noc(CCC(=O)N3CCN(c4ccccc4Br)CC3)n2)cc1	2.6	53.6*	2.3	-3.4	-5.3	4.4	-12.2	-8.4	.
CC(=O)N(c1ccccc1)c1c(F)c(F)c(F)c(F)c1F	-1.6	61.4*	-6.3	-1.4	-0.2	-1.1	-8.4	-13.1	.
Cc1cccc(NC(=O)c2ccc(NS(=O)(=O)c3cccc4cccnc34)cc2)c1	1.2	-2.0	6.4	3.4	-8.1	2.8	.	.	.
O=C(CSc1nc2[nH]ncc2c(=O)[nH]1)Nc1ccccc1C(F)(F)F	-3.0	50.8*	2.8	0.8	0.0	-0.4	-7.5	-7.9	.
Oc1c(Br)cc(/C=N/n2c(-c3ccccc3)n[nH]c2=S)cc1Br	12.4	56.0*	9.2	20.7	2.0	-0.3	79.5*	-10.6	9.1*
CCc1nnc(NC(=O)C2(C)COC(c3ccccc3)OC2)s1 (configuration not stated)	0.0	54.6*	2.4	-0.4	0.1	-1.1	-4.7	-3.5	.
O=C(COC(=O)/C=C/c1ccc(F)cc1)NC1CCCCCC1	0.6	1.9	2.0	-5.5	4.6	3.3	.	.	.
O=C1N=C(c2ccccc2)C(c2ccccc2)N1 (configuration not stated)	2.3	-17.8	-0.4	0.8	-0.1	-1.0	.	.	.
COc1ccc(C(=O)O/N=C2\C(=O)N(C)c3ccccc32)cc1	0.3	52.3*	-13.4	-21.1	2.9	-2.1	-14.7	-18.3	.
CCCn1nc(NC(=O)COC)c2cc3cc(C)ccc3nc21	-1.1	62.2*	0.2	-11.4	0.1	-0.4	-10.5	-11.2	.
Cc1cccc(/C=C(\C(=O)O)c2ccc(S(=O)(=O)N3CCCC3)s2)c1	8.5	93.3*	-6.6	0.0	62.0*	13.8	76.7*	-4.3	1.5
CCN(CC(=O)NC1CCCCC1)S(=O)(=O)c1ccc(Cl)cc1	0.6	63.5*	6.3	1.1	4.5	1.2	-8.4	-6.2	.
CC(C)NC(=O)N(C)C[C@H]1Oc2ccc(NS(=O)(=O)c3cccs3)cc2C(=O)N([C@H](C)CO)C[C@@H]1C	-0.7	6.2	-1.0	3.3	7.2	0.9	.	.	.
CC(=O)N1CCC(C(=O)OCc2ccccc2F)(c2ccccc2)CC1	0.1	-9.7	-1.1	1.8	-1.8	0.6	.	.	.
CCCN(CC1CCCO1)C(=O)CCc1nnc(-c2cc(C)on2)o1 (configuration not stated)	-0.4	-1.4	-0.8	1.7	0.2	-0.6	.	.	.
CC(=O)c1ccc(NC(=O)C2CCN(S(=O)(=O)c3cccc4cccnc34)CC2)cc1	3.2	63.4*	-4.7	0.0	4.4	0.1	-16.9	-15.6	.
COc1ccc(-c2noc(CN3CCN(c4ccccc4)CC3)n2)cc1	-3.4	67.5*	7.0	1.2	-2.8	1.2	-14.7	-12.0	.
CN(C)CCNC(=O)c1c(NC(=O)c2ccccc2)sc2c1CCCC2	1.1	-6.5	-4.1	0.6	-5.2	4.9	.	.	.
COC(=O)c1csc2c(C(F)(F)F)cc(N3CCN(C(=O)Nc4ccccc4)CC3)nc12	0.3	-5.0	2.4	1.3	6.1	1.3	.	.	.
N#CCSc1ncnc2sc3c(c12)CCC3	0.6	68.1*	5.0	18.9	48.3	34.1	0.2	-22.8	.
O=C(Nc1cccc2ncccc12)c1ccccc1Cl	-3.2	98.2*	6.1	-4.2	1.2	-1.2	4.2	-2.1	.
SMILES	STEP inh	Scp1 inh	Rpn11 block	SUMO1-SIM PPI	DNMT1 block	LMPTP block	Scp1 confirm	MG interference	Scp-1 Tm shift
COc1ccc(C(O)P(=O)(OCCC(C)C)c2ccc(N(C)C)cc2)cc1 (configuration not stated)	-2.7	14.6	-3.1	0.3	1.0	0.3	.	.	.
O=C(N/N=C/c1ccc(OCCCF)cc1)c1ccc(C(F)(F)F)cc1	24.8	93.2*	14.8	1.7	28.3	29.8	63.9*	-18.6	-12.9
O=C(NCC(c1ccco1)N1CCN(c2ccccc2F)CC1)c1ccc2c(c1)OCO2 (configuration not stated)	-0.8	-3.8	-4.5	5.3	-2.1	-0.2	.	.	.
Cc1cc(C)cc(NC(=O)Nc2ccccc2N2CCCCC2)c1	0.9	-1.2	-6.2	-1.1	-1.0	1.8	.	.	.
Cn1c(=O)c(=O)n(C)c2cc(S(=O)(=O)N3CCCC3C(=O)NCc3cccnc3)ccc21 (configuration not stated)	1.9	-9.0	3.7	5.3	2.0	-1.0	-6.8	-6.0	.
Fc1cccc(Cl)c1Cn1nnc2c(NCc3ccncc3)ncnc21	-6.4	-7.1	9.6	0.9	-9.6	-0.2	.	.	.
Cn1c(NC(=O)/C=C/c2ccccc2)cc(=O)n(C)c1=O	-0.6	-43.5	-2.3	-26.1	3.4	-2.1	-6.5	-9.0	.
CCOC(=O)N1CCN(C(=O)CSc2ncnc3ccccc23)CC1	-3.4	53.6*	-7.9	-2.7	1.5	-1.3	-26.6	-18.0	.
Cc1cc(Cl)c(S(=O)(=O)NC(C(=O)O)c2ccccc2)cc1OCC(N)=O (configuration not stated)	2.2	68.8*	-5.0	1.0	6.5	-2.8	44.0*	-17.3	18.3*
CC1=CC(C)(C)[N+](C)(C)c2ccccc21	-1.9	72.5*	3.2	4.0	-2.0	-1.1	1.7	-8.7	.

High-throughput results deposited in PubChem BioAssay by Sanford-Burnham Center for Chemical Genomics.
